Laboratory results published in ChEMBL document CHEMBL3792373, “Anti-methicillin resistant Staphylococcus aureus activity, synergism with oxacillin and molecular docking studies of metronidazole-triazole hybrids” (Eur J Med Chem, 2016).
Converted amounts (≈) assume the structure as drawn.

Key:
Staphylococcus aureus [1] = assay: Bactericidal activity against methicillin-resistant Staphylococcus aureus isolate 1a assessed as reduction in colony counts at 32 ug/ml after 12 hrs by pour plate method in presence of oxacillin (1:1) (reference value: 10.12 +/- 0.428 log10CFU/ml); type: functional
Staphylococcus aureus [2] = assay: Antimicrobial activity against methicillin-resistant Staphylococcus aureus isolate 29a after 24 hrs by agar plate dilution method; type: functional
Summary of the method: (§1)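 Clinical MRSA isolates from axilla/nasal swabs, identified by mannitol salt agar, Gram stain and coagulase test. Agar plate dilution with compound series 0.03–128 µg/mL. Inoculum suspended in water to McFarland 0.5. Incubation 24 h at 37 °C. MIC read as the lowest level without white growth spots. Dilution series quality-controlled with S. aureus NCTC 6571.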

Staphylococcus aureus [3] = assay: Antimicrobial activity against methicillin-resistant Staphylococcus aureus isolate 15a after 24 hrs by agar plate dilution method; type: functional; summary of the method: as §1
Staphylococcus aureus [4] = assay: Bactericidal activity against methicillin-resistant Staphylococcus aureus isolate 1a assessed as reduction in colony counts at 32 ug/ml after 8 hrs by pour plate method in presence of oxacillin (1:1) (reference value: 8.30 +/- 0.442 log10CFU/ml); type: functional
Staphylococcus aureus [5] = assay: Antimicrobial activity against methicillin-resistant Staphylococcus aureus isolate 2a after 24 hrs by agar plate dilution method in presence of oxacillin (1:1); type: functional
Summary of the method: (§2)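 Test compound and oxacillin mixed 1:1, each at 32 µg/mL in the mixture, then serially diluted into agar plates. Clinical MRSA isolates at McFarland 0.5 in water were spotted onto the plates and incubated 24 h at 37 °C. Growth was read as white spots. NCTC 6571 S. aureus served as the dilution-series control.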

Staphylococcus aureus [6] = assay: Antimicrobial activity against methicillin-resistant Staphylococcus aureus isolate 28a after 24 hrs by agar plate dilution method in presence of oxacillin (1:1); type: functional; summary of the method: as §2
Staphylococcus aureus [7] = assay: Antimicrobial activity against methicillin-resistant Staphylococcus aureus isolate 4a after 24 hrs by agar plate dilution method; type: functional; summary of the method: as §1
Staphylococcus aureus [8] = assay: Antimicrobial activity against methicillin-resistant Staphylococcus aureus isolate 4a after 24 hrs by agar plate dilution method in presence of oxacillin (1:1); type: functional; summary of the method: as §2
Staphylococcus aureus [9] = assay: Antimicrobial activity against methicillin-resistant Staphylococcus aureus isolate 18a after 24 hrs by agar plate dilution method in presence of oxacillin (1:1); type: functional; summary of the method: as §2
Staphylococcus aureus [10] = assay: Antimicrobial activity against methicillin-resistant Staphylococcus aureus isolate 16a after 24 hrs by agar plate dilution method in presence of oxacillin (1:1); type: functional; summary of the method: as §2
Staphylococcus aureus [11] = assay: Antimicrobial activity against methicillin-resistant Staphylococcus aureus isolate 17a after 24 hrs by agar plate dilution method in presence of oxacillin (1:1); type: functional; summary of the method: as §2
Staphylococcus aureus [12] = assay: Antimicrobial activity against methicillin-resistant Staphylococcus aureus isolate 19a after 24 hrs by agar plate dilution method in presence of oxacillin (1:1); type: functional; summary of the method: as §2
Staphylococcus aureus [13] = assay: Antimicrobial activity against methicillin-resistant Staphylococcus aureus isolate 14a after 24 hrs by agar plate dilution method in presence of oxacillin (1:1); type: functional; summary of the method: as §2
Staphylococcus aureus [14] = assay: Bactericidal activity against methicillin-resistant Staphylococcus aureus isolate 1a assessed as reduction in colony counts at 32 ug/ml after 12 hrs by pour plate method (reference value: 10.12 +/- 0.428 log10CFU/ml); type: functional
Staphylococcus aureus [15] = assay: Antimicrobial activity against methicillin-resistant Staphylococcus aureus isolate 19a after 24 hrs by agar plate dilution method; type: functional; summary of the method: as §1
Staphylococcus aureus [16] = assay: Antimicrobial activity against methicillin-resistant Staphylococcus aureus isolate 25a after 24 hrs by agar plate dilution method in presence of oxacillin (1:1); type: functional; summary of the method: as §2
[17] = Cytotoxicity against human THP1 cells upto 50 uM treated 3 times per week for 14 days by MTT assay; type: cell-based; conditions: thp-1, 336 h
Staphylococcus aureus [18] = assay: Antimicrobial activity against methicillin-resistant Staphylococcus aureus isolate 5a after 24 hrs by agar plate dilution method in presence of oxacillin (1:1); type: functional
Summary of the method: (§3)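 Clinical MRSA isolates, from axilla/nasal swabs and identified by mannitol salt agar, Gram stain and coagulase test. […] Inoculum adjusted to McFarland 0.5 in water. Plates incubated 24 h at 37 °C and scored for growth spots. Dilution series quality-controlled with S. aureus NCTC 6571. Combination lines used a 1:1 mixture with oxacillin.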

Staphylococcus aureus [19] = assay: Antimicrobial activity against methicillin-resistant Staphylococcus aureus isolate 21a after 24 hrs by agar plate dilution method; type: functional; summary of the method: as §1
Staphylococcus aureus [20] = assay: Antimicrobial activity against methicillin-resistant Staphylococcus aureus isolate 8a after 24 hrs by agar plate dilution method in presence of oxacillin (1:1); type: functional; summary of the method: as §3
Staphylococcus aureus [21] = assay: Bactericidal activity against methicillin-resistant Staphylococcus aureus isolate 1a assessed as reduction in colony counts at 32 ug/ml after 16 hrs by pour plate method (reference value: 12.50 +/- 0.291 log10CFU/ml); type: functional
Staphylococcus aureus [22] = assay: Antimicrobial activity against methicillin-resistant Staphylococcus aureus isolate 30a after 24 hrs by agar plate dilution method in presence of oxacillin (1:1); type: functional; summary of the method: as §2
Staphylococcus aureus [23] = assay: Bactericidal activity against methicillin-resistant Staphylococcus aureus isolate 1a assessed as reduction in colony counts at 32 ug/ml after 4 hrs by pour plate method in presence of oxacillin (1:1) (reference value: 6.14 +/- 0.456 log10CFU/ml); type: functional
Staphylococcus aureus [24] = assay: Antimicrobial activity against methicillin-resistant Staphylococcus aureus isolate 1a after 24 hrs by agar plate dilution method; type: functional; summary of the method: as §1
Staphylococcus aureus [25] = assay: Antimicrobial activity against methicillin-resistant Staphylococcus aureus isolate 17a after 24 hrs by agar plate dilution method; type: functional; summary of the method: as §1
Staphylococcus aureus [26] = assay: Antimicrobial activity against methicillin-resistant Staphylococcus aureus isolate 27a after 24 hrs by agar plate dilution method in presence of oxacillin (1:1); type: functional; summary of the method: as §2
Staphylococcus aureus [27] = assay: Antimicrobial activity against methicillin-resistant Staphylococcus aureus isolate 15a after 24 hrs by agar plate dilution method in presence of oxacillin (1:1); type: functional; summary of the method: as §2
Staphylococcus aureus [28] = assay: Antimicrobial activity against methicillin-resistant Staphylococcus aureus isolate 13a after 24 hrs by agar plate dilution method; type: functional; summary of the method: as §1
Staphylococcus aureus [29] = assay: Antimicrobial activity against methicillin-resistant Staphylococcus aureus isolate 20a after 24 hrs by agar plate dilution method in presence of oxacillin (1:1); type: functional; summary of the method: as §2
Staphylococcus aureus [30] = assay: Bactericidal activity against methicillin-resistant Staphylococcus aureus isolate 1a assessed as reduction in colony counts at 32 ug/ml after 8 hrs by pour plate method (reference value: 8.30 +/- 0.442 log10CFU/ml); type: functional
Staphylococcus aureus [31] = assay: Antimicrobial activity against methicillin-resistant Staphylococcus aureus isolate 7a after 24 hrs by agar plate dilution method; type: functional; summary of the method: as §3
Staphylococcus aureus [32] = assay: Antimicrobial activity against methicillin-resistant Staphylococcus aureus isolate 28a after 24 hrs by agar plate dilution method; type: functional; summary of the method: as §1
Staphylococcus aureus [33] = assay: Antimicrobial activity against methicillin-resistant Staphylococcus aureus isolate 23a after 24 hrs by agar plate dilution method in presence of oxacillin (1:1); type: functional; summary of the method: as §2
Staphylococcus aureus [34] = assay: Antimicrobial activity against methicillin-resistant Staphylococcus aureus isolate 25a after 24 hrs by agar plate dilution method; type: functional; summary of the method: as §1

With Cc1ncc([N+](=O)[O-])n1CCn1cc(COc2c(Cl)cccc2Cl)nn1 the Activity (Staphylococcus aureus [1]) was 5.91 log10CFU/ml, the MIC (Staphylococcus aureus [2]) was 128 µg/mL (≈ 322 µM) and the MIC (Staphylococcus aureus [3]) was > 128 µg/mL. For the same molecule, the Activity (Staphylococcus aureus [4]) was 5.85 log10CFU/ml, the MIC (Staphylococcus aureus [5]) was 1 µg/mL and the MIC (Staphylococcus aureus [6]) was 1 µg/mL. The MIC (Staphylococcus aureus [7]) was 4 µg/mL (≈ 10.1 µM), the MIC (Staphylococcus aureus [8]) was 2 µg/mL and the MIC (Staphylococcus aureus [9]) was 4 µg/mL. The MIC (Staphylococcus aureus [10]) was 2 µg/mL, the MIC (Staphylococcus aureus [11]) was 1 µg/mL and the MIC (Staphylococcus aureus [12]) was 2 µg/mL. For the same molecule, the MIC (Staphylococcus aureus [13]) was 4 µg/mL, the Activity (Staphylococcus aureus [14]) was 5.96 log10CFU/ml and the MIC (Staphylococcus aureus [15]) was 32 µg/mL (≈ 80.6 µM). The MIC (Staphylococcus aureus [16]) was 4 µg/mL, the Activity [17] was “Non-toxic” and the MIC (Staphylococcus aureus [18]) was 1 µg/mL. The MIC (Staphylococcus aureus [19]) was 4 µg/mL (≈ 10.1 µM), the MIC (Staphylococcus aureus [20]) was 1 µg/mL and the Activity (Staphylococcus aureus [21]) was 5.53 log10CFU/ml. For the same molecule, the MIC (Staphylococcus aureus [22]) was 8 µg/mL, the Activity (Staphylococcus aureus [23]) was 5.5 log10CFU/ml and the MIC (Staphylococcus aureus [24]) was 4 µg/mL (≈ 10.1 µM). The MIC (Staphylococcus aureus [25]) was 32 µg/mL (≈ 80.6 µM), the MIC (Staphylococcus aureus [26]) was 4 µg/mL and the MIC (Staphylococcus aureus [27]) was 4 µg/mL. The MIC (Staphylococcus aureus [28]) was 64 µg/mL (≈ 161 µM), the MIC (Staphylococcus aureus [29]) was 2 µg/mL and the Activity (Staphylococcus aureus [30]) was 6.05 log10CFU/ml. The MIC (Staphylococcus aureus [31]) was 4 µg/mL (≈ 10.1 µM), the MIC (Staphylococcus aureus [32]) was 128 µg/mL (≈ 322 µM) and the MIC (Staphylococcus aureus [33]) was 4 µg/mL. For the same molecule, the MIC (Staphylococcus aureus [34]) was 64 µg/mL (≈ 161 µM).
